Results taken from ChEMBL document CHEMBL4706536, “Novel HIV-1 capsid-targeting small molecules of the PF74 binding site” (Eur J Med Chem, 2020).

Columns and labels:
[1] = Half life in mouse liver microsomes at 1 uM in presence of NADPH preincubated for 15 mins followed by NADPH addition and measured up to 60 mins by LC-MS/MS analysis; assay type: ADME, Microsome; conditions: time 15-75 min
Summary of the method: (§1)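 Compound at 1 µM final was preincubated 15 min at 37 °C with human or mouse liver microsomes (0.5 mg/mL protein) and 1 mM MgCl2 in 0.1 M potassium phosphate, pH 7.4. The reaction was started with 1 mM NADPH at 37 °C and sampled at 0, 5, 15, 30 and 60 min. Samples were quenched in acetonitrile/0.1% formic acid with internal standard; t1/2 was determined by LC-MS/MS. A no-NADPH control ran in parallel. Done in duplicate.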

[2] = Cytotoxicity against human TZM cells expressing GFP assessed as reduction in cell viability after 72 hrs by XTT assay; assay type: cell-based
Summary of the method: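 TZM-GFP cells were seeded at 1×10^4 per well and exposed continuously to increasing compound concentrations for 72 h. Viable cells were measured by XTT. CC50 came from a log(inhibitor) vs normalized response, variable-slope fit, averaged across independent experiments. Duplicate wells, ≥2 experiments, mean ± SD.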

[3] = test system: Human immunodeficiency virus 1; experiment: Antiviral activity against HIV 1 NL4-3 infected in human TZM cells expressing GFP assessed as inhibition LTR-activated GFP expression at 2 uM preincubated for 24 hrs followed by viral infection and measured after 48 hrs relative to control; assay type: functional; conditions: Human immunodeficiency virus 1, NL4-3, TZM, time 72 hrs
Summary of the method: (§2)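 TZM-GFP cells were seeded at 1×10^4 per well. After 24 h, medium was replaced with compound at a single concentration. After a further 24 h, cells were infected with HIV-1 NL4-3 (MOI = 1) and incubated 48 h. GFP-positive cells were counted by imaging and expressed as % inhibition of LTR-driven GFP versus compound-free DMSO control. Run in duplicate, at least two independent experiments.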

[4] = Half life in human liver microsomes at 1 uM in presence of NADPH preincubated for 15 mins followed by NADPH addition and measured up to 60 mins by LC-MS/MS analysis; assay type: ADME, Microsome; conditions: time 15-75 min; summary of the method: as §1
[5] = test system: Human immunodeficiency virus 1; experiment: Antiviral activity against HIV 1 NL4-3 infected in human TZM cells expressing GFP assessed as inhibition LTR-activated GFP expression at 20 uM preincubated for 24 hrs followed by viral infection and measured after 48 hrs relative to control; assay type: functional; conditions: Human immunodeficiency virus 1, NL4-3, TZM, time 72 hrs; summary of the method: as §2
[6] = test system: Human immunodeficiency virus 1; experiment: Antiviral activity against HIV 1 NL4-3 infected in human TZM cells expressing GFP assessed as reduction in LTR-activated GFP expression preincubated for 24 hrs followed by viral infection and measured after 48 hrs; assay type: functional, organism-based; conditions: Human immunodeficiency virus 1, NL4-3, TZM
Summary of the method: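 TZM-GFP cells were seeded at 1×10^4 per well. After 24 h they were given increasing compound concentrations for 24 h, then infected with HIV-1 NL4-3 (MOI = 1) for 48 h. GFP-positive cells were counted versus DMSO control. EC50 came from a log(inhibitor) vs normalized response, variable-slope fit, calculated per independent experiment and averaged. Duplicate wells, ≥2 experiments, mean ± SD.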

Compound	half-life at 1 µM [1] [min]	half-life at 1 µM [4] [min]	EC50 [6] [µM]	CC50 at 72 h [2] [µM]	inhibition at 2 µM [3] [%]	inhibition at 20 µM [5] [%]
CN(C(=O)[C@H](Cc1ccccc1)NC(=O)Cn1cnc2c1c(=O)n(C)c(=O)n2C)c1ccccc1	1.2	4.7		> 50	10	94
CCN(C(=O)[C@H](Cc1ccccc1)NC(=O)Cn1cnc2c1c(=O)n(C)c(=O)n2C)c1ccccc1				> 50	0	94
CN(C(=O)[C@H](Cc1ccccc1)NC(=O)Cn1cnc2c1c(=O)n(C)c(=O)n2C)c1cccc(Cl)c1				> 50	0	71
COc1ccc2[nH]cc(CC(=O)N[C@@H](Cc3ccccc3)C(=O)N(C)c3ccccc3)c2c1	0.5	1.2	0.56	48		
CN(C(=O)[C@H](Cc1ccccc1)NC(=O)Cn1cnc2c1c(=O)n(C)c(=O)n2C)c1cccc(F)c1				> 50	1	67
CN(C(=O)[C@H](Cc1ccccc1)NC(=O)Cn1cnc2c1c(=O)n(C)c(=O)n2C)c1ccc(Cl)cc1				> 50	6	96
CN(C(=O)[C@H](Cc1ccccc1)NC(=O)Cn1cnc2c1c(=O)n(C)c(=O)n2C)c1ccc(F)cc1				> 50	14	85
Cc1ccc(N(C)C(=O)[C@H](Cc2ccccc2)NC(=O)Cn2cnc3c2c(=O)n(C)c(=O)n3C)cc1				> 50	18	98

Second part, led by results:

half-life at 1 µM [1] [min]	half-life at 1 µM [4] [min]	EC50 [6] [µM]	Compound	CC50 at 72 h [2] [µM]	inhibition at 2 µM [3] [%]	inhibition at 20 µM [5] [%]
		0.32	CN(C(=O)[C@H](Cc1ccccc1)NC(=O)Cc1c[nH]c2ccc(O)cc12)c1cccc(F)c1	47		
		0.57	COc1ccc2[nH]cc(CC(=O)N[C@@H](Cc3ccccc3)C(=O)N(C)c3ccc(F)cc3)c2c1	> 50		
		0.38	CN(C(=O)[C@H](Cc1ccccc1)NC(=O)Cc1c[nH]c2ccc(O)cc12)c1cccc(Br)c1	> 100		
		0.28	COc1ccc2[nH]cc(CC(=O)N[C@@H](Cc3ccccc3)C(=O)N(C)c3ccc(C)cc3)c2c1	> 50		
		0.48	CN(C(=O)[C@H](Cc1ccccc1)NC(=O)Cc1c[nH]c2ccc(O)cc12)c1cccc(C(F)(F)F)c1	65		
		0.31	CN(C(=O)[C@H](Cc1ccccc1)NC(=O)Cc1c[nH]c2ccc(O)cc12)c1cccc(Cl)c1	> 100		
		0.46	CN(C(=O)[C@H](Cc1ccccc1)NC(=O)Cc1c[nH]c2ccc(O)cc12)c1ccc(F)cc1	> 50		
0.6	1.8	0.31	COc1ccc2[nH]cc(CC(=O)N[C@@H](Cc3ccccc3)C(=O)N(C)c3ccc(Cl)cc3)c2c1	> 50		
		0.99	COc1ccc2[nH]cc(CC(=O)N[C@@H](Cc3ccccc3)C(=O)N(C)c3cccc(F)c3)c2c1	> 50		
